Screens (PubChem BioAssay)
STEP block = blocks human striatal-enriched tyrosine phosphatase | inhibition, % at 20 µM | recombinant STEP, OMFP fluorogenic substrate, fluorescence | AID 588621 | 360,000 tested, 0.25% active | P54829;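 active means inhibition at 20 µM, scaled per plate between control wells, above about 37%, limit read from the data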
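Assay system: isolated STEP enzyme. Buffer or medium: pH 6.0 Bis-Tris with DTT and Tween 20. Also added: fluorogenic phosphatase substrate OMFP at 25 µM final. Dosing: 20 µM, 1% DMSO. Timing: 20 min reaction, room temperature, in the dark. Measured by: fluorescence intensity, excitation 480 nm, emission 540 nm. Evaluation: normalized % inhibition.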
Scp1 inh = inhibitors of human Scp-1 phosphatase. inhibition, % at 20 µM. 340,000 tested, 0.88% active. Recombinant Scp1, phosphopeptide, malachite green phosphate absorbance. Q9GZU7. AID 493091;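 active means inhibition above about 50% at 20 µM, limit read from the data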
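Test system – truncated SCP-1 phosphatase (76-261aa) · Reagent – Phosphorylated 17-residue peptide substrate · Incubation – 45 min room-temperature reaction, 5 min colour, 30 min stabiliser · Detection – colorimetric phosphate reagent with accelerator and stabiliser, absorbance at 630 nm · Measure – % inhibition at 20 µM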
SUMO1-SIM PPI = modulators of human SUMO1-mediated protein-protein interactions; SUMO1 binding to a labelled peptide, TR-FRET, 1 h; inhibition, % at 20 µM; 360,000 tested, 0.33% active; P63165; in the data active means inhibition above about 37%
DNMT1 block = blocks human DNA methyltransferase DNMT1. P26358. DNMT1 molecular beacon, Hinp1I cleavage, fluorescence. inhibition (reported as % activation of signal), % at 10 µM. 360,000 tested, 0.83% active; in the data active means inhibition above about 50%
Target sequence (P26358 504-1616 limits assumed): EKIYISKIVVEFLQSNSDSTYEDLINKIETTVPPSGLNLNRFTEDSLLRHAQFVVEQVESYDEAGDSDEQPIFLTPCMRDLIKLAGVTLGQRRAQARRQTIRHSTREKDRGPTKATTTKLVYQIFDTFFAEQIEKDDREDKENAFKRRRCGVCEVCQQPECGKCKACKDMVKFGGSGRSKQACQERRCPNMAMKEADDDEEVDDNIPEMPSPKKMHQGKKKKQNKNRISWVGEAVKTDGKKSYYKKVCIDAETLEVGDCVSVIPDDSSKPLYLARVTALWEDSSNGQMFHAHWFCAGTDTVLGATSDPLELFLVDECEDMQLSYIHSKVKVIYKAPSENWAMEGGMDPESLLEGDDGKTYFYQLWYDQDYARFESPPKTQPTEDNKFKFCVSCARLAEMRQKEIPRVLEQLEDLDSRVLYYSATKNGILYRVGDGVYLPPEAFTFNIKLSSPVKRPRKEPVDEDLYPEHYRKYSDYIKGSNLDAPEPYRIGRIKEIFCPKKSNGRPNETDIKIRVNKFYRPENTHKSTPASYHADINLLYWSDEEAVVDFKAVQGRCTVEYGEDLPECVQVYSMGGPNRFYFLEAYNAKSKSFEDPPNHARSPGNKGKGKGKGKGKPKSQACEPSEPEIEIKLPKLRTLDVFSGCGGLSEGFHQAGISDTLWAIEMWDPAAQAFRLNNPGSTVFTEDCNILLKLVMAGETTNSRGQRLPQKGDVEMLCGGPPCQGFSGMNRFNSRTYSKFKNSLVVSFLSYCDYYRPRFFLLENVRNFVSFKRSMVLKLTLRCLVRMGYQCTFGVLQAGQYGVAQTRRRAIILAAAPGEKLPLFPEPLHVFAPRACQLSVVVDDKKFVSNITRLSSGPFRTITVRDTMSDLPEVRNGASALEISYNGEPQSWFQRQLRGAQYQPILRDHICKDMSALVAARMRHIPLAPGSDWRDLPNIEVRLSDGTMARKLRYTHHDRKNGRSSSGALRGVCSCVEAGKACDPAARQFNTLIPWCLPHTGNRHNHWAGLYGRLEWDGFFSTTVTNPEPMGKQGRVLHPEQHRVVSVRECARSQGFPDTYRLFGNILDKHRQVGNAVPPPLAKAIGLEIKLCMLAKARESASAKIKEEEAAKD
LMPTP inh = blocks human LMPTP phosphatase. recombinant LMPTP-A, OMFP fluorogenic substrate, fluorescence intensity. 360,000 tested, 0.22% active. inhibition, % at 20 µM;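 active means compounds that cut the enzyme signal by at least half of the control window in the single-dose screen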
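test system = LMPTP-A | amount = 0.625 nM LMPTP-A final | reagent = fluorogenic phosphatase substrate OMFP at 400 µM final | incubation = 50 min at room temperature | benchmarks = no-enzyme low control, uninhibited high control | medium = Bis-Tris pH 6.0, DTT, detergent | signal = fluorescence intensity of OMFP turnover product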
F508del corr = correctors of CFTR F508del function in bronchial epithelial cells; 350,000 tested, 0.36% active; CFBE cells, YFP halide quenching; stimulated with forskolin plus potentiator P3; % fluorescence drop versus neutral controls; activity (quench increase), % at 7.58 µM;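 active means mean added fluorescence quench of at least 8% versus neutral control, with both replicates also reaching 8%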;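 further: cells transiently co-express mutant CFTR-F508del with the halide-sensitive YFP; corrector assay measuring rescue of mutant channel to the surface after 24 h compound exposure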
DNMT1 confirm = DNMT1 inhibition confirmation, single concentration. shares compounds with DNMT1 block. inhibition, % at 10 µM. DNMT1 molecular beacon HinP1I cleavage, fluorescence. 2,300 tested, 8% active;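 active means average inhibition of at least 30% in the single-concentration confirmation test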
DNMT1 interf = beacon fluorescence artifact counter-screen | activation (fluorescence interference), % at 10 µM | shares compounds with DNMT1 block | AID 602387 | DNMT1 molecular beacon spectral interference counterscreen, fluorescence 485/520 | 2,300 tested, 1% active;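 active means activation of at least 30% at 10 µM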;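 further: DNMT1 catalytic domain with a HinP1I cleavage step and a FAM/dabcyl DNA beacon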
Large screens that a line does not name were inactive (follow-up assays come after a bar, where shown); ! = a repeat was not active. In the library only some 1.6% were active in any assay of this set; here they are far more common.

O=C1CC(N2CCN(c3ccccc3)CC2)C(=O)N1c1cccc(Cl)c1 (stereo not drawn)	DNMT1 block 71 | DNMT1 confirm inactive | DNMT1 interf 77
O=C(/C=C/c1ccco1)Nc1sc2c(c1C(=O)O)CCC2	DNMT1 block 53 | DNMT1 confirm inactive | DNMT1 interf inactive
CCc1nnc(NC(=O)c2oc3cc(C)c(C)cc3c2C)s1	DNMT1 block 53 (no result: F508del corr) | DNMT1 confirm inactive | DNMT1 interf inactive
CCOC(=O)C1=C(N)n2c(s/c(=C/c3ccco3)c2=O)=C(C(=O)OC)C1c1ccco1 (stereo not drawn)	none (no result: F508del corr)
Nc1cc(S(=O)(=O)Nc2ccc(Cl)cc2)ccc1N1CCOCC1	DNMT1 block 169 | DNMT1 confirm inactive | DNMT1 interf inactive
CC(=O)N=c1c(C#N)cc2c(=O)n3ccccc3nc2n1CCCOC(C)C	none
C[C@H]1CN([C@@H](C)CO)C(=O)c2cccc(NC(=O)c3ccc(-c4nccs4)cc3)c2O[C@@H]1CN(C)S(=O)(=O)c1cccs1	none (no result: STEP block, Scp1 inh, SUMO1-SIM PPI, DNMT1 block, LMPTP inh)
O=C(CCCC(=O)c1ccccc1)Nc1ccc(F)cc1	none
COc1ccc(NC(=O)CSc2ncnc3sc(C)cc23)cc1	none
O=C(Nc1ccc(N2CCCC2)cc1)c1cc2ccccc2o1	DNMT1 block 65 | DNMT1 confirm inactive | DNMT1 interf inactive
O=C(Cc1ccccc1)Nc1ccc(N2CCCC2)cc1	DNMT1 block 94 (no result: F508del corr) | DNMT1 confirm inactive | DNMT1 interf inactive
CC(/C=C1\N=C(SCc2ccccc2)SC1=O)=C\c1ccccc1	DNMT1 block 80 (no result: F508del corr) | DNMT1 confirm inactive | DNMT1 interf inactive
CC(C)/C=C/C(=O)N1CCC(N2CCC(C(=O)NCC3CCCO3)CC2)CC1 (stereo not drawn)	DNMT1 block 50 (no result: Scp1 inh) | DNMT1 confirm inactive | DNMT1 interf inactive
Cc1cc(C)n2nc(C(=O)N/N=C/c3c4ccccc4cc4ccccc34)nc2n1	DNMT1 block 92 (no result: F508del corr) | DNMT1 confirm inactive | DNMT1 interf inactive
Cn1c2ccccc2c(=O)c2c(=O)n(Cc3ccccc3)c(-c3ccc(F)cc3)nc21	DNMT1 block 62.6 | DNMT1 confirm inactive | DNMT1 interf inactive
COc1ccc(NC(=O)CC2Nc3cc(C)c(C)cc3NC2=O)c([N+](=O)[O-])c1 (stereo not drawn)	DNMT1 block 59 | DNMT1 confirm inactive | DNMT1 interf inactive
C[C@@H]1CN([C@H](C)CO)C(=O)c2cc(C#C[C@@H](C)O)cnc2O[C@H]1CN(C)C(=O)c1ccccc1	none (no result: STEP block, Scp1 inh, SUMO1-SIM PPI, DNMT1 block, LMPTP inh)
Cc1nnn(-c2nonc2N)c1C(=O)N/N=C/c1cccc2ccccc12	DNMT1 block 59.7 (no result: F508del corr) | DNMT1 confirm inactive | DNMT1 interf inactive
Cc1sc(NC(=O)c2sc3nc4c(C)cccc4cc3c2N)c(C#N)c1C	DNMT1 block 88 (no result: F508del corr) | DNMT1 confirm inactive | DNMT1 interf inactive
O=C(C1CCN(S(=O)(=O)c2cccs2)CC1)N1CCCCC1	none
COc1ccc(CN(C)C[C@H]2OCCCC[C@@H](C)Oc3ccc(NS(C)(=O)=O)cc3C(=O)N([C@H](C)CO)C[C@H]2C)cc1	none (no result: STEP block, Scp1 inh, SUMO1-SIM PPI, DNMT1 block, LMPTP inh)
CC(C)NC(=O)N1C[C@@H]2[C@H](c3ccccc31)[C@@H](CO)N2C(=O)c1ccccc1	none (no result: STEP block, Scp1 inh, SUMO1-SIM PPI, DNMT1 block, LMPTP inh)
Cc1cccc(NC(=O)NCc2ccc3c(c2)cc(C)n3C)c1	DNMT1 block 57.3 | DNMT1 confirm inactive | DNMT1 interf inactive
COc1ccc(NC(=O)N(C)C[C@H]2Oc3c(cccc3N(C)C)C(=O)N([C@H](C)CO)C[C@@H]2C)cc1	none (no result: STEP block, Scp1 inh, SUMO1-SIM PPI, DNMT1 block, LMPTP inh)
Cc1ccc(-c2ccc([C@H]3[C@H]4CN(S(=O)(=O)c5ccccc5C)CCCCN4[C@H]3CO)cc2)cc1	none (no result: STEP block, Scp1 inh, SUMO1-SIM PPI, DNMT1 block, LMPTP inh)
Cc1cc(C)cc(OCc2nc3ncc(Br)cc3[nH]2)c1	DNMT1 block 59 (no result: F508del corr) | DNMT1 confirm inactive | DNMT1 interf inactive
COc1ccc(CCN(Cc2ccccn2)C(=S)Nc2cccc(C)c2)cc1OC	none
Cc1ccc(C(=O)Nc2cccc(C(F)(F)F)c2)cc1NC(=O)c1cnnc2ccccc12	DNMT1 block 55! | DNMT1 confirm inactive | DNMT1 interf inactive
O=C1CCCC(O)=C1N=Nc1ccc(C(=O)O)cc1	Scp1 inh 76, DNMT1 block 83 | DNMT1 confirm inactive | DNMT1 interf inactive
COc1ccccc1Cc1c(-c2ccc(C)cc2)nc2ccc(Br)cn12	none (no result: Scp1 inh)
N#Cc1c(SCC(=O)Nc2nncs2)sc2c(O)cc(=O)[nH]c12	Scp1 inh 81, DNMT1 block 71 | DNMT1 confirm inactive | DNMT1 interf inactive
CCC(C)NC(=O)COC(=O)c1ccccc1OCC(=O)Nc1ccc(Br)cc1 (stereo not drawn)	DNMT1 block 50.9 (no result: F508del corr) | DNMT1 confirm inactive | DNMT1 interf inactive
O=C(CC(=O)c1ccccc1)Nc1cccc([N+](=O)[O-])c1	none (no result: Scp1 inh)
Cc1ccc2cc(C#N)c(SCC(=O)NNC(=O)Cc3ccccc3)nc2c1	none (no result: F508del corr) | DNMT1 confirm inactive | DNMT1 interf inactive
O=C(O)c1ccccc1C1=Nc2ccc(O)cc2Oc2cc(O)ccc21	DNMT1 block 55 (no result: F508del corr) | DNMT1 confirm 39 | DNMT1 interf 45
C[C@H]1CN([C@@H](C)CO)C(=O)CCCn2cc(nn2)CO[C@H]1CN(C)C(=O)Nc1cccc2ccccc12	none (no result: STEP block, Scp1 inh, SUMO1-SIM PPI, DNMT1 block, LMPTP inh)
Cc1ccc(/C=N/n2c(-c3cccnc3)n[nH]c2=S)s1	none (no result: F508del corr)
O=C(C[C@@H]1C=C[C@@H](NS(=O)(=O)c2ccccc2)[C@@H](CO)O1)NCc1ccncn1	none (no result: STEP block, Scp1 inh, SUMO1-SIM PPI, DNMT1 block, LMPTP inh)
COCC(=O)Nc1ccc2c(c1)OC[C@@H](C)N(C(=O)NC(C)C)C[C@H](C)[C@@H](OC)CN(C)C2=O	none (no result: STEP block, Scp1 inh, SUMO1-SIM PPI, DNMT1 block, LMPTP inh)
CCOC(=O)c1c(C)[nH]c(C(=O)OCC(=O)Nc2cc(C)c(Cl)cc2OC)c1C	DNMT1 block 60 (no result: F508del corr) | DNMT1 confirm inactive | DNMT1 interf inactive
C=C(C)[C@@H]1CC[C@]2(C(=O)O)CC[C@]3(C)C(CCC4[C@@]5(C)CC[C@H](O)C(C)(C)C5CC[C@]43C)C12 (stereo partly drawn)	DNMT1 block 60 | DNMT1 confirm inactive | DNMT1 interf inactive
COn1c(=O)c(-c2ccc(Cl)cc2)[n+]([O-])c2ccccc21	DNMT1 block 67.6 (no result: F508del corr) | DNMT1 confirm inactive | DNMT1 interf inactive
S=c1[nH]nc(-c2cc(-c3ccccc3)n[nH]2)n1/N=C/C=C/c1ccco1	DNMT1 block 62 | DNMT1 confirm inactive | DNMT1 interf inactive
CN(C)C(=O)C[C@H]1CC[C@@H]2[C@H](COc3ccc(NC(=O)C4CC4)cc3C(=O)N2C)O1	none (no result: STEP block, Scp1 inh, SUMO1-SIM PPI, DNMT1 block, LMPTP inh)
